Most compounds without a hit are left out; they make up all but 6.4% or so of the library.
Ecoli tolC = blocks growth of E. coli BW25113 tolC mutant; OD615; growth inhibition, % at 10 µM (by protocol); actives 2.2% (n = 65,000); AID 573;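 active means growth inhibition at or above a cutoff equal to the mean over every tested compound plus 3 SD, cut at about 60% in these data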;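 further: growth measured after 20 h incubation at 37 °C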
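Signal: optical density read at 615 nm; Assay system: E. coli ΔtolC::kan strain BW25113; Times: 20 h incubation with compound, 37 °C; Dosing: 10 µM final, single dose.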
Lung fibro prol = blocks proliferation of human lung fibroblasts; actives 1.1% (n = 85,000); LL 47 human lung fibroblast viability, ATP luminescence; hits give low values; viability, % at 10 µM;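 active means viability at or below 50% in the single dose screen; inactive means viability above 50%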;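 further: compound exposure lasted 72 h before the ATP readout; 100% = median luminescence of untreated cell-only wells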
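test system = LL 47 human lung fibroblasts | amount = 1,150 fibroblasts seeded per well | medium = 15% FBS in IMEM | times = overnight cell rest, 72 h compound treatment at 37 °C | measured by = CellTiter-Glo luminescence measuring cellular ATP | read-out = viability percentage against median untreated-cell control | benchmarks = cell-only wells, no compound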
H69AR inhibit = growth inhibitors of human H69AR lung tumor cells. H69AR lung tumor viability, ATP luminescence, 72 h; hits give low values. viability, % at 10 µM. actives 6% (n = 85,000);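 active means viability at or below 40%; inactive means viability above 40%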;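 further: multidrug resistant small cell line overexpressing MRP-1 efflux transporter; 100% = mean luminescence of untreated control wells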
E coli WT exp = blocks growth of wild type E. coli BW25113; growth inhibition, % at 100 µM; OD600 absorbance; actives 0.15% (n = 98,000); AID 710;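 active means growth inhibition above about 50% at one test dose, limit read from the data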;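 further: growth measured after 20 h incubation at 37 °C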
Jurkat viability = cytotoxicity toward Jurkat cells; Jurkat E6.1 viability, ATP luminescence, 48 h; AID 463; actives 1.2% (n = 56,000); inhibition, % at 4 µM;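 active means inhibition above the mean inhibition of all tested compounds plus 3 SD, cut at about 28% in these data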
HUVEC prolif 384 = inhibitors of human endothelial cell proliferation; HUVEC proliferation, CellTiter-Glo luminescence, 72 h; hits give low values; viability, % at 10 µM (by protocol); actives 1.1% (n = 86,000); AID 648;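 active means viability at or below 30%; inactive means viability above 30%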;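 further: 100% = median luminescence of DMSO-only cell control wells on each plate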
An asterisk follows results filed as active; · = no result given.

SMILES	Ecoli tolC	Lung fibro prol	H69AR inhibit	E coli WT exp	Jurkat viability	HUVEC prolif 384
CC1CCc2cc(F)ccc2N1C(=O)c1cc2nc(-c3ccco3)cc(C(F)(F)F)n2n1 (configuration not stated)	62.7*	108.4	91.8	-3.0	-0.9	94.6
O=C(Nc1sc2c(c1C(=O)O)CCC2)c1cccs1	76.1*	101.1	91.5	-3.0	6.2	80.0
C[N+]1(CCOc2ccc([N+](=O)[O-])cc2)CCOCC1	·	·	·	3.0	·	·
O=C(O)CSc1nnc(-c2ccccc2)o1	-19.6	99.5	106.9	-10.0	-6.9	98.1
CS/C(=N\S(=O)(=O)c1ccc(Cl)cc1)c1ccccc1	·	·	·	-5.0	·	·
COc1ccccc1Nc1nc(N)nc(CSc2ncccn2)n1	-7.4	100.8	87.5	0.0	0.7	89.1
CCCCN(Cc1ccccc1)S(=O)(=O)c1cc(Br)cc2c1N(C(C)=O)C(C)C2 (configuration not stated)	·	97.5	66.2	-15.0	·	77.9
COc1ccc(Nc2oc(-c3ccc(Cl)cc3)nc2C#N)cc1	·	39.4*	24.6*	0.0	·	43.0
COc1ccc(Cc2nc(N)nc(N)n2)cc1	·	99.5	101.3	·	·	101.3
COc1ccc(CCN2C(=O)CC(C(N)=O)SC2=Nc2ccccc2)cc1OC (configuration not stated)	-2.6	103.0	78.4	-2.0	-1.3	100.9
Cc1sc(NC(=O)c2ccco2)nc1-c1ccc2c(c1)CC(C)N2C(=O)C1CC1 (configuration not stated)	26.3	75.8	·	-10.0	63.5*	38.9
Cc1onc(-c2c(F)cccc2Cl)c1C(=O)Nc1sc2c(c1C#N)CCC(C(C)(C)C)C2 (configuration not stated)	·	71.8	79.9	·	·	75.5
N#Cc1c(N)n(C2CCCCC2)c2nc3ccccc3nc12	14.8	68.9	34.6*	-7.0	4.6	69.5
COc1ccc(/C(O)=C/c2nc3ccccc3n(-c3ccccc3)c2=O)cc1	·	96.3	23.5*	-16.0	·	64.8
COc1ccccc1C(=O)N/C(N)=N/c1nc2ccccc2o1	·	102.1	14.8*	-5.0	·	59.3
Cc1ccc(-c2cc(-c3ccccc3[N+](=O)[O-])[nH]n2)c(O)c1	·	·	·	26.0	·	·
CCOc1cccc(-c2nnc3n2N=C(c2cc(OC)ccc2OC)CS3)c1	22.5	60.5	20.6*	3.0	·	55.9
COc1ccc(-c2nc(NC(=O)CSc3nnc(C)s3)ns2)cc1	-7.8	101.6	89.1	-4.0	-3.6	90.2
CCOC(=O)c1c(NC(=O)COC)sc2c1CCCC2	13.7	99.3	103.0	0.0	-0.2	86.7
O=C(Nc1ccccn1)c1c(O)c2cccc3c2n(c1=O)CCC3	11.5	91.2	34.9*	-4.0	2.9	112.8
CCOc1ccc(N(CC(=O)Nc2cccc(Cl)c2)S(=O)(=O)c2c(C)noc2C)cc1	73.1*	73.3	30.1*	3.0	15.7	80.3
O=C(Oc1cccc2ccccc12)c1ccco1	-15.6	94.8	63.9	8.0	-4.0	85.5
CC1(C(=O)NC2CCCCCCC2)CC1(Cl)Cl (configuration not stated)	·	·	·	1.0	·	·
COC(=O)C1=C(CSc2nc3ccccc3o2)NC(=O)NC1c1cc(C)ccc1C (configuration not stated)	85.9*	86.5	96.5	10.0	10.3	67.3
CS(=O)(=O)c1ccc2nc(NC(=O)c3cccs3)sc2c1	5.2	96.6	25.2*	-10.0	19.1	75.0
SMILES	Ecoli tolC	Lung fibro prol	H69AR inhibit	E coli WT exp	Jurkat viability	HUVEC prolif 384
CCOC(=O)C1CCN(C(=O)Cn2cc(C(=O)C3CC3)c3ccccc32)CC1	-7.8	82.2	39.8*	-5.0	14.7	83.9
COc1cc(C(=O)OCC(=O)c2cc(C)n(C)c2C)cc(OC)c1OC	9.1	67.2	24.1*	-4.0	42.0*	64.4
Cc1ccc(C)c(CN2C(=O)C3CCCN3c3ccc(S(=O)(=O)N4CCOCC4)cc32)c1 (configuration not stated)	·	·	·	-3.0	·	·
Cc1ccc(Sc2ccc(/C=N/O)cc2[N+](=O)[O-])cc1	·	73.1	1.1*	-8.0	·	76.1
CCOC(=O)C1=C(C)OC(N)=C(C#N)C1c1c(C)nn(-c2ccccc2)c1Cl (configuration not stated)	21.1	92.4	·	5.0	·	83.7
Cc1ccc(-n2nnnc2Sc2nc([N+](=O)[O-])nn2C)cc1C	·	·	·	2.0	·	·
Cc1ccc(C)c(S(=O)(=O)Nc2ccc3scnc3c2)c1	14.9	·	16.6*	7.0	91.5*	62.9
Cc1ccc(S(=O)(=O)CC(C)N2CCN(C3CCCCC3)CC2)cc1 (configuration not stated)	·	95.1	84.1	·	·	113.5
Cc1ccc(-c2noc(CCC(=O)NCCCN3CCN(c4cccc(Cl)c4)CC3)n2)cc1	36.1	56.6	36.9*	-1.0	1.4	23.1*
O=C(Nc1cccc(NC(=O)c2ccc(-c3ccc(Br)cc3)o2)c1)c1ccccc1	·	72.2	54.8	-4.0	·	57.9

High-throughput results from PubChem.
